Test results: ChEMBL document CHEMBL1128321, “Piperazinylalkyl heterocycles as potential antipsychotic agents” (J Med Chem, 1995)
pKi: −log10 of the molar value.

Legend:
[1] = molecular target: T1, 5-hydroxytryptamine receptor 1A (Rattus norvegicus, UniProt P19327); test: Binding affinity was determined against 5-hydroxytryptamine 1A receptor using […]
T1 sequence (P19327 whole entry): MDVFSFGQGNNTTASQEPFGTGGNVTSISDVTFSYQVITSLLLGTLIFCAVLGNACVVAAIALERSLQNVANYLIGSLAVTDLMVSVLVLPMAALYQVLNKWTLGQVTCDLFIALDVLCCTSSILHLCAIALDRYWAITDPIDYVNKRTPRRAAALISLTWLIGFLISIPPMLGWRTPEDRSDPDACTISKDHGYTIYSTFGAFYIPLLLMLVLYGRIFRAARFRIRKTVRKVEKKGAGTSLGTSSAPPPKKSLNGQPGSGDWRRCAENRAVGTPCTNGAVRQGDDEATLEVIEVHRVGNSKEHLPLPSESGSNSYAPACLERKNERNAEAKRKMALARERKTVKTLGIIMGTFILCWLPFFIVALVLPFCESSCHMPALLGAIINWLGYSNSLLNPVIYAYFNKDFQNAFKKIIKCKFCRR

[2] = Stability half-life at pH-2; format: physicochemical
Outline: (§1)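 Half-life measured in solution at pH 2, about 3 × 10⁻³ M compound in citric acid–phosphate buffer at 22 °C.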

[3] = system: Rattus norvegicus; test: Percentage of animals failing to escape shock was measured, affording a rough index for nonspecific sedation at 5 mg/kg(ip)
[4] = system: Rattus norvegicus; test: Conditioned avoidance response activity was determined by the ability to block the conditioned avoidance of a foot shock at 15 mg/kg(ip); format: functional
Outline: (§2)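 Male Fischer 344 rats (300–500 g) trained on a discrete-trial single-lever task, pressing the lever to avoid an impending shock; block of responding read at time of peak effect. Escape loss = percent of animals failing to escape the shock; >20% escape loss with CAR inhibition taken as potential for sedation.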

[5] = system: Rattus norvegicus; test: Conditioned avoidance response activity was determined by the ability to block the conditioned avoidance of a foot shock at 5 mg/kg(ip); format: functional; outline: as §2
[6] = Stability half-life at pH-2; stable; format: physicochemical; outline: as §1

SMILES	pKi [1]	half-life [2] [h]	Esc loss [3] [%]	inhibition in vivo at 15 mg/kg [4] [%]	inhibition in vivo at 5 mg/kg [5] [%]	T1/2 [6]
CC(C)Oc1ccccc1N1CCN(Cc2ccc(CN3CCCCCC3=O)o2)CC1.O=C(O)CCC(=O)O	7.29	10.5	1	83	–	–
CC(C)Oc1ccccc1N1CCN(Cc2cccc(C(=O)N3CCCCC3)c2)CC1 [MAZAPERTINE]	–	–	–	–	98	–
CC(C)Oc1ccccc1N1CCN(Cc2ccc(C(=O)N3CCCCCC3)s2)CC1.Cl	8.49	–	3	–	8	–
COc1ccccc1N1CCN(Cc2ccc(CCN3CCCCC3=O)n2C)CC1.Cl	–	< 0.117	9	–	75	–
O=C(O)CCC(=O)O.O=C1CCCCN1Cc1ccc(CN2CCN(c3cccc4ccoc34)CC2)s1	10.15	–	5	–	63	–
CCCN(Cc1ccc(CN2CCN(c3ccccc3OC)CC2)n1C)S(=O)(=O)c1ccccc1	–	–	0	0	–	–
CC(C)Oc1ccccc1N1CCN(Cc2ccc(CCN3CCCCC3=O)n2C)CC1.Cl	–	< 0.217	27	–	77	–
COc1ccccc1N1CCN(Cc2ccc(CN(C(=O)C3CCCCC3)C(C)C)n2C)CC1.O=C(O)CCC(=O)O	7.96	–	26	–	36	–
CCCCC(=O)N(C)Cc1ccc(CN2CCN(c3ccccc3OC)CC2)n1C.O=C(O)CCC(=O)O	8.35	–	1	–	2	–
CC(C)Oc1ccccc1N1CCN(CC2CC(CO)=NO2)CC1 (stereo unspecified)	6.92	60.9	26	–	96	–
CC(C)Oc1ccccc1N1CCN(Cc2ccc(CN(C(=O)C3CCCCC3)C(C)C)n2C)CC1.O=C(O)CCC(=O)O	8.33	–	0	–	13	–
CC(C)Oc1ccccc1N1CCN(CCc2ccc(C(=O)C(=O)N3CCCCC3)n2C)CC1.O=C(O)CCC(=O)O	8.64	–	1	–	16	Stable
COc1ccccc1N1CCN(Cc2ccc(CNC(C)=O)n2C)CC1.O=C(O)CCC(=O)O	–	–	3	–	14	–
CNC(=O)c1ccc(CN2CCN(c3ccccc3OC)CC2)n1C.O=C(O)CCC(=O)O	6.61	–	0	–	22	Stable
CC(C)NC(=O)c1ccc(CN2CCN(c3ccccc3OC(C)C)CC2)n1C.O=C(O)CCC(=O)O	7.32	382	0	–	1	–
CCCCC(=O)N(C)Cc1ccc(CN2CCN(c3ccccc3OC(C)C)CC2)n1C.O=C(O)CCC(=O)O	9.60	–	0	–	4	–
CC(C)Oc1ccccc1N1CCN(Cc2cc(CN3CCCCC3=O)no2)CC1.Cl	7.03	18.3	0	–	0	–
COc1ccccc1N1CCN(Cc2ccc(CN(C(C)=O)C(C)C)n2C)CC1.O=C(O)CCC(=O)O	7.80	–	0	–	8	–
CC(C)Oc1ccccc1N1CCN(Cc2cccc(CN3CCCCC3=O)n2)CC1.Cl	6.08	70.3	15	–	85	–
CC(C)Oc1ccccc1N1CCN(Cc2cc(CO)no2)CC1	–	57.7	1	–	29	–
COc1ccccc1N1CCN(Cc2ccc(CN3CCCCC3=O)o2)CC1.O=C(O)CCC(=O)O	7.42	–	0	10	–	–
COc1ccccc1N1CCN(CCc2ccc(C(=O)C(=O)N3CCCCC3)n2C)CC1.O=C(O)CCC(=O)O	7.60	–	26	–	45	–
CC(C)Oc1ccccc1N1CCN(CC2CC(CN3CCCCC3=O)=NO2)CC1 (stereo unspecified)	8.00	–	20	–	69	–
CC(C)Oc1ccccc1N1CCN(Cc2ccc(CN3CCCCC3=O)o2)CC1.O=C(O)CCC(=O)O	7.68	–	0	–	46	Stable
CC(=O)N(C)Cc1ccc(CN2CCN(c3ccccc3OC(C)C)CC2)n1C.O=C(O)CCC(=O)O	7.92	1.17	2	–	63	–

SMILES	pKi [1]	half-life [2] [h]	Esc loss [3] [%]	inhibition in vivo at 15 mg/kg [4] [%]	inhibition in vivo at 5 mg/kg [5] [%]	T1/2 [6]
CC(C)Oc1ccccc1N1CCN(Cc2cc(C(=O)N3CCCCC3)cs2)CC1.Cl	8.60	–	34	–	72	–
COc1ccccc1N1CCN(Cc2ccc(CN(C)S(C)(=O)=O)n2C)CC1.O=C(O)CCC(=O)O	7.96	2.87	4	–	23	–
COc1ccccc1N1CCN(CCc2ccc(CN3CCCCC3=O)n2C)CC1.O=C(O)CCC(=O)O	8.85	–	4	–	23	Stable
CC(C)Oc1ccccc1N1CCN(Cc2ccc(C(=O)N3CCCCC3)s2)CC1.O=C(O)CCC(=O)O	8.38	–	18	–	56	–
CC(C)Oc1ccccc1N1CCN(Cc2ccc(CN(C)S(=O)(=O)C(C)C)n2C)CC1.O=C(O)CCC(=O)O	8.24	–	0	0	–	–
COc1ccccc1N1CCN(Cc2ccc(CN(C)S(=O)(=O)C(C)C)n2C)CC1.O=C(O)CCC(=O)O	7.41	2.17	0	–	6	–
COc1ccccc1N1CCN(Cc2ccc(CN(C(C)C)S(C)(=O)=O)n2C)CC1	–	–	0	–	1	–
Cl.O=C(c1ccc(CN2CCN(c3cccc4ccoc34)CC2)s1)N1CCCCC1	9.20	–	0	–	3	–
CC(C)Oc1ccccc1N1CCN(Cc2ccc(CN(C)S(C)(=O)=O)n2C)CC1.O=C(O)CCC(=O)O	–	3.7	0	–	8	–
CC(C)Oc1ccccc1N1CCN(Cc2ccc(CN(C(=O)C(C)C)C(C)C)n2C)CC1.O=C(O)CCC(=O)O	8.72	–	0	–	0	–
CC(C)Oc1ccccc1N1CCN(CCc2ccc(C(=O)C(=O)N3CCCCCC3)n2C)CC1.O=C(O)CCC(=O)O	7.92	–	0	–	1	Stable
CC(C)Oc1ccccc1N1CCN(Cc2ccc(CN3CCCCC3=O)s2)CC1.Cl	8.51	–	3	–	58	–
CC(C)Oc1ccccc1N1CCN(CCc2ccc(C(=O)C(=O)N3CCOCC3)n2C)CC1.O=C(O)CCC(=O)O	8.03	85	0	–	2	–
CC(C)Oc1ccccc1N1CCN(CCc2ccc(CN3CCCCC3=O)n2C)CC1.O=C(O)CCC(=O)O	8.82	–	19	–	82	Stable
CC(C)Oc1ccccc1N1CCN(Cc2ccc(CN(C)C(=O)C(C)C)n2C)CC1.O=C(O)CCC(=O)O	9.08	1.07	0	–	3	–
COc1ccccc1N1CCN(Cc2ccc(CN(Cc3ccccc3)C(=O)c3ccccc3)n2C)CC1.O=C(O)CCC(=O)O	–	–	0	–	8	–
CCCCS(=O)(=O)N(C)Cc1ccc(CN2CCN(c3ccccc3OC)CC2)n1C.O=C(O)CCC(=O)O	8.15	3.7	1	–	7	–
COc1ccccc1N1CCN(Cc2ccc(CN3CCCCCC3=O)o2)CC1.O=C(O)CCC(=O)O	7.57	–	11	93	–	–
CC(C)Oc1ccccc1N1CCN(Cc2ccc(C(=O)N3CCCCC3)n2C)CC1.Cl	–	–	5	56	–	–
COc1ccccc1N1CCN(Cc2ccc(CN(C)C(C)=O)n2C)CC1.O=C(O)CCC(=O)O	7.41	–	2	–	52	–
CCCCS(=O)(=O)N(C)Cc1ccc(CN2CCN(c3ccccc3OC(C)C)CC2)n1C.O=C(O)CCC(=O)O	7.74	2.5	0	–	2	–
CNC(=O)c1ccc(CN2CCN(c3ccccc3OC(C)C)CC2)n1C.O=C(O)CCC(=O)O	7.24	72.4	0	–	15	–
CC(C)Oc1ccccc1N1CCN(Cc2cc(C(=O)N3CCCCCC3)cs2)CC1.Cl	9.39	–	4	–	45	–
COc1ccccc1N1CCN(Cc2ccc(CN(Cc3ccccc3)C(C)=O)n2C)CC1.O=C(O)CCC(=O)O	–	–	0	–	3	–
COc1ccccc1N1CCN(Cc2ccc(CN3C(=O)c4ccccc4C3=O)o2)CC1	8.72	–	0	3	–	–
